Results from different studies.
Protocols differ between the studies behind these lines.
Target: Adenosine receptor A1 (ADORA1, Homo sapiens, UniProt P30542)
Sequence (P30542 1-326, as in one of the studies): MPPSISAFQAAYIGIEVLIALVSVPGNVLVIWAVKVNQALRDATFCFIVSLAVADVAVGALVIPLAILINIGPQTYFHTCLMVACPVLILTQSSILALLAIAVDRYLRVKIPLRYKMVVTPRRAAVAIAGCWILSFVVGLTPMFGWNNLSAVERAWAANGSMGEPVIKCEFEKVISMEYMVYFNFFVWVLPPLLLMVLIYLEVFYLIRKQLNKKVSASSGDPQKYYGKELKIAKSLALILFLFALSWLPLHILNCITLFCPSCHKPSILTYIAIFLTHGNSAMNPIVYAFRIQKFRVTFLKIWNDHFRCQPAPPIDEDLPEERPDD

`CSC[C@@]12C[C@@H]1[C@@H](n1cnc3c(NC(C4CCCC4)C4CCCC4)nc(SC)nc31)[C@H](O)[C@@H]2O` gave an inhibition of 15% (ligand displacement; radioligand; 10 µM).
`CC(C)N1CCC[C@H]1CNC(=O)c1cn(C2CCCC2)c(=O)c2c1c1ccccc1n2C` has an inhibition of -1% (ligand displacement; radioligand; 10 µM).
`COc1ccc(S(=O)(=O)N2CCCCC2)cc1C` gave an inhibition of under 30% (ligand displacement; radioligand; 10 µM).
`COCc1c(-c2cc3cc(C)cc(OC)c3s2)c2c(N)ncnn2c1CN1CCNC(=O)C1` has an inhibition of 16% (ligand displacement; radioligand; 10 µM).
`O=C(Nc1cccnn1)N1CCN([C@@H]2CCOc3cc(C(F)(F)F)ccc32)CC1` gave an inhibition of 17% (cell-free assay; 20 µM).
For `c1ccc(C(NCCNC(c2ccccc2)c2ccccc2)c2ccccc2)cc1`, the inhibition was 30% (cell-free assay; 10 µM).
The inhibition of `CN(CCN1CCC(OC(=O)Nc2ccccc2-c2ccccc2)CC1)C(=O)c1ccc(CN2CCC(C(N)=O)CC2)cc1` is reported as 0% (ligand displacement; radioligand; 1 µM).
`CCSC[C@@]12C[C@@H]1[C@@H](n1cnc3c(NC(C4CCCC4)C4CCCC4)nc(Cl)nc31)[C@H](O)[C@@H]2O` gave an inhibition of 54% (ligand displacement; radioligand; 10 µM).
With `C[C@H](C(=O)N[C@H]1COc2ccccc2[C@@H]1S(C)(=O)=O)c1ccc(F)cc1` the inhibition was 1% (cell-free assay; 10 µM).
`COc1ccc(SC[C@@]23C[C@@H]2[C@@H](n2cnc4c(NC(C5CCCC5)C5CCCC5)nc(Cl)nc42)[C@H](O)[C@@H]3O)cc1OC` has an inhibition of 39% (ligand displacement; radioligand; 10 µM).
For `CCN(CC)CCCC[C@H](NC(=O)[C@H](CC(C)C)NC(=O)[C@H](C)NC(=O)[C@H](Cc1ccccc1)NC(=O)c1ccc(C(C)(C)C)cc1)C(=O)N[C@@H](CO)C(=O)OC`, the inhibition was 4% (ligand displacement; radioligand; 10 µM).
